SENP6 inh: SENP6 protease inhibitors, primary screen, biochemical, luminescence, uHTS | inhibition, % at 10 µM | AID 2599, 2010 | Recombinant SENP6 catalytic domain, aminoluciferin luminescence | actives 1.8% (n = 330,000) | Sentrin-specific protease 6 (Homo sapiens), Q9GZR1;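 active means inhibition above about 50% at the single tested dose, limit read from the data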;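 further: plate controls were DMSO wells with enzyme for no effect and DMSO wells lacking enzyme for full effect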
SENP1 inh: human SENP1 catalytic domain inhibitors, primary screen, biochemical, FRET, uHTS; Sentrin-specific protease 1 (Homo sapiens), Q9P0U3; recombinant SENP1 catalytic domain, CyPet-SUMO1-YPet FRET cleavage; inhibition, % at 10 µM; actives 0.21% (n = 360,000); AID 624204, 2012;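 active means inhibition at least 30% at 10 µM, raw YFP signal under a set limit, fluorescence ratio 0.5 to 1.5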;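 further: 0% = enzyme with DMSO and 100% = no enzyme wells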
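Test system: recombinant human SENP1 catalytic domain, His6-tagged / Medium: pH 8 Tris buffer with EDTA, NaCl, BME, BSA, NP40, catalase / Also added: SUMO1 FRET substrate flanked by Cypet and Ypet, 25 nM / Times: 50 min reaction at room temperature / Signal: FRET, CFP and YFP emission / Control set: no-enzyme low control and enzyme-plus-DMSO high control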
SENP8 block-1: SENP8 protease inhibitors, primary screen, biochemical, luminescence. actives 1.2% (n = 330,000). purified SENP8, Z-RLRGG-aminoluciferin cleavage. inhibition, % at 10 µM. AID 2540, 2010. Sentrin-specific protease 8 (Homo sapiens), Q96LD8; in the data active means inhibition above about 50%
Target sequence (Q96LD8 whole entry, looked up): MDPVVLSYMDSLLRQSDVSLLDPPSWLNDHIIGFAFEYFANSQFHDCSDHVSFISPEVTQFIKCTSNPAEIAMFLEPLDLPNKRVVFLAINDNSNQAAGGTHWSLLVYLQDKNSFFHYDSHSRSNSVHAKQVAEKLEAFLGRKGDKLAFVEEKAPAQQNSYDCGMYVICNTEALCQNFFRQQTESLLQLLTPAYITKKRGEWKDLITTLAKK
SENP7 block: SENP7 protease inhibitors, primary screen, biochemical, luminescence, uHTS. Sentrin-specific protease 7 (Homo sapiens), Q9BQF6. recombinant SENP7, Z-RLRGG-aminoluciferin luminescence, 40 min. inhibition, % at 5 µM. actives 1.5% (n = 330,000). AID 434973, 2010;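 active means inhibition above about 50% at the single test dose, limit read from the data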;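 further: plate controls were DMSO with enzyme for no effect and no enzyme buffer wells for full effect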
Target sequence (Q9BQF6 706-1050 limits assumed): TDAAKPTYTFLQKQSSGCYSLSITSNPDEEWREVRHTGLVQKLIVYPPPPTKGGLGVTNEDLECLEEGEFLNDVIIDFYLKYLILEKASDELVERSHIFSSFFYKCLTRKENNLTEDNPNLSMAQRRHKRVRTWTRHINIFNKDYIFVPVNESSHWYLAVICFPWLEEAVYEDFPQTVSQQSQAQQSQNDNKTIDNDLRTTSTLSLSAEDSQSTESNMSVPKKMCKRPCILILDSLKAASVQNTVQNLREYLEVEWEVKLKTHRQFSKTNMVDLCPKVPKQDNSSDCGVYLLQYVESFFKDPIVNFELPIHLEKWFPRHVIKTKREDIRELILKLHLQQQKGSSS
SENP8 block-2: human SENP8 protease inhibitors, primary screen, biochemical, fluorescence, Nedd8 protein substrate, uHTS; inhibition, % at 20 µM; Sentrin-specific protease 8 (Homo sapiens), Q96LD8; actives 0.64% (n = 360,000); recombinant SENP8; in the data active means inhibition mostly above about 40%, no sharp cut-off; inactive means mostly below about 27%
SENP8 confirm: SENP8 protease inhibitors, retest, confirmation, biochemical, luminescence, single concentration. shares compounds with SENP7 block. Recombinant SENP8, Z-RLRGG-aminoluciferin luminescence, 60 min. inhibition, % at 12.5 µM. actives 40% (n = 6,200);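 active means mean inhibition across replicates above about 50%, limit read from the data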
SENP6 confirm: SENP6 protease inhibitors, confirmation, biochemical, luminescence, single concentration; actives 58% (n = 6,200); inhibition, % at 12.5 µM; recombinant SENP6, Z-RLRGG-aminoluciferin luminescence; AID 488915, 2010; shares compounds with SENP7 block
SENP7 confirm: SENP7 protease inhibitors, retest, confirmation, biochemical, luminescence, single concentration. inhibition, % at 12.5 µM. shares compounds with SENP7 block. actives 69% (n = 6,200). recombinant SENP7, Z-RLRGG-aminoluciferin luminescence, 40 min
Casp3 SENP sel: caspase-3 protease inhibitors, confirmation, selectivity assay for SENP inhibitor project, biochemical, single concentration; inhibition, % at 12.5 µM; actives 60% (n = 6,200); AID 488918, 2010; shares compounds with SENP7 block; purified caspase-3, Z-DEVD-aminoluciferin luminescence, 60 min;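 active means mean inhibition above about 50%, limit read from the data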;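 further: plate controls were enzyme with DMSO for no effect and wells without caspase-3 for full effect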
Luc interf: luminescence interference (SENP counter-screen); shares compounds with SENP7 block; Pre-incubated SENP8/Z-RLRGG-aminoluciferin, luciferase luminescence interference; inhibition, % at 12.5 µM; actives 39% (n = 6,200);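 active means mean inhibition above about 50% when retested at one dose, limit read from the data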;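 further: plate controls were DMSO wells with completed reaction for no effect and substrate without enzyme for full effect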
The depositor's hits bear a star. A selection: hits, their analogues and other compounds. The true share with any hit is near 2.5%.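 How the source made its calls, unless noted: active means mean inhibition above about 50% in the one-dose retest (limit read from the data); inactive means the rest.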

What do the screens show for `Cc1cc(NC(=O)COc2ccc3ccccc3c2Br)no1`?
SENP6 inh: -13; SENP1 inh: -2; SENP8 block-1: 5; SENP7 block: -1; SENP8 block-2: -10

What do the screens show for `CN(C)S(=O)(=O)c1ccc(Cl)c(C(=O)NNC(=O)Cn2ccc(C(F)(F)F)n2)c1`?
SENP6 inh: -11; SENP1 inh: 1; SENP8 block-1: 2; SENP7 block: -3; SENP8 block-2: -7

What do the screens show for `COc1ccc(N(C)S(=O)(=O)c2c(C)noc2C)c(OC)c1`?
SENP6 inh: 3; SENP1 inh: 1; SENP8 block-1: 2; SENP7 block: -2; SENP8 block-2: 0

What do the screens show for `CCCN1C(=O)/C(=C/c2nc3ccccc3c(=O)[nH]2)c2ccccc21`?
SENP6 inh: 13; SENP1 inh: 2; SENP8 block-1: -4; SENP7 block: 5; SENP8 block-2: 6

How did Nc1ccc(C(=O)N(CCO)CCO)cc1 do in these assays?
SENP6 inh: 0; SENP1 inh: -1; SENP8 block-1: 1; SENP7 block: 3; SENP8 block-2: -5

What do the screens show for `Cc1cc(C(=O)Nc2ccccc2)oc1C`?
SENP6 inh: 64*; SENP1 inh: 1; SENP8 block-1: 42; SENP7 block: 49; SENP8 block-2: 25; SENP8 confirm: 58*; SENP6 confirm: 55*; SENP7 confirm: 87*; Casp3 SENP sel: 83*; Luc interf: 61*

What do the screens show for `CN(C)C(=O)C1CCC(=O)N1Cc1cccs1` (stereo not given)?
SENP6 inh: -11; SENP1 inh: 1; SENP8 block-1: 2; SENP7 block: 6; SENP8 block-2: 1

How did O=C(c1cnn(-c2ccccc2)c1)c1ccc2ccccc2c1O do in these assays?
SENP6 inh: 7; SENP1 inh: 15; SENP8 block-1: 41; SENP7 block: 86*; SENP8 block-2: 14; SENP8 confirm: 12; SENP6 confirm: 16; SENP7 confirm: 0; Casp3 SENP sel: 27; Luc interf: 1

How did CN(C)c1ccc(/C=N/N=C/c2ccccc2O)cc1 do in these assays?
SENP6 inh: 86*; SENP1 inh: -27; SENP8 block-1: 84*; SENP7 block: 97*; SENP8 block-2: -26; SENP8 confirm: 47; SENP6 confirm: 58*; SENP7 confirm: 61*; Casp3 SENP sel: 59*; Luc interf: 34

What do the screens show for `Cc1cc(C(=O)Nc2ccccn2)cs1`?
SENP6 inh: 72*; SENP1 inh: 1; SENP8 block-1: 49; SENP7 block: 71*; SENP8 block-2: 6; SENP8 confirm: 40; SENP6 confirm: 47; SENP7 confirm: 85*; Casp3 SENP sel: 85*; Luc interf: 63*

Results for COc1cc(C)nc(NS(=O)(=O)c2ccccc2Cl)n1 ?
SENP6 inh: 4; SENP1 inh: -1; SENP8 block-1: -7; SENP7 block: 52*; SENP8 block-2: 5; SENP8 confirm: -25; SENP6 confirm: -17; SENP7 confirm: -6; Casp3 SENP sel: -5; Luc interf: -6

How did Cc1c(O)ccc(C(=O)CN2CCN(Cc3ccccc3)CC2)c1O do in these assays?
SENP6 inh: -21; SENP1 inh: 4; SENP8 block-1: -1; SENP7 block: 59*; SENP8 block-2: -14; SENP8 confirm: -12; SENP6 confirm: -1; SENP7 confirm: -9; Casp3 SENP sel: -4; Luc interf: -3

How did COc1cc(NS(=O)(=O)c2ccc(NC(=O)/C(=C\c3ccccc3OC)NC(=O)c3ccccc3)cc2)nc(OC)n1 do in these assays?
SENP6 inh: 2; SENP1 inh: -1; SENP8 block-1: 1; SENP7 block: -4; SENP8 block-2: -3

How did COc1cccc(C(=O)Cn2c(=N)n(C)c3ccccc32)c1 do in these assays?
SENP6 inh: 64*; SENP1 inh: -1; SENP8 block-1: 43; SENP7 block: 14; SENP8 block-2: 2; SENP8 confirm: 12; SENP6 confirm: 4; SENP7 confirm: 3; Casp3 SENP sel: 22; Luc interf: 45

How did O=C(Oc1ccc2ccccc2c1Br)N1CCCCCC1 do in these assays?
SENP6 inh: 90*; SENP1 inh: -2; SENP8 block-1: 78*; SENP7 block: 82*; SENP8 block-2: 16; SENP8 confirm: 87*; SENP6 confirm: 91*; SENP7 confirm: 96*; Casp3 SENP sel: 72*; Luc interf: 39

How did CCn1cc(C2=NOC(C(=O)Nc3cc(C)nn3-c3ccccc3)C2)c(C)n1 (stereo not given) do in these assays?
SENP6 inh: 11; SENP1 inh: -1; SENP8 block-1: 5; SENP7 block: 0; SENP8 block-2: 5

How did COc1nc(C)ccc1-c1noc(-c2ccco2)n1 do in these assays?
SENP6 inh: 70*; SENP1 inh: -6; SENP8 block-1: 41; SENP7 block: 61*; SENP8 block-2: 2; SENP8 confirm: 51*; SENP6 confirm: 57*; SENP7 confirm: 85*; Casp3 SENP sel: 69*; Luc interf: 28

Results for O=C(O)c1cccc(NC(=O)c2cccc(S(=O)(=O)N3CCCCC3)c2)c1 ?
SENP6 inh: 77*; SENP1 inh: 3; SENP8 block-1: 64*; SENP7 block: 78*; SENP8 block-2: 9; SENP8 confirm: 79*; SENP6 confirm: 77*; SENP7 confirm: 94*; Casp3 SENP sel: 42; Luc interf: 66*

What do the screens show for `COc1ccccc1NC(=S)NNC(=O)c1ccccc1Br`?
SENP6 inh: 75*; SENP1 inh: 0; SENP8 block-1: 46; SENP7 block: 71*; SENP8 block-2: -13; SENP8 confirm: 21; SENP6 confirm: 16; SENP7 confirm: 15; Casp3 SENP sel: 6; Luc interf: 15

Bioassay records (PubChem BioAssay)
